Drawing on ChEMBL document CHEMBL1136634, “Synthesis and photoreactivity of caged blockers for glutamate transporters” (Bioorg Med Chem Lett, 2003), this text covers IC50, half-life and T1/2 for 5 compounds.

Series [1] in a line: Glutamate uptake inhibition assay on glutamate transporters (excitatory amino acid transporters EAAT2) stably expressed on MDCK cells after 20 min U.V irradiation. It counts as cell-based. The settings on record: Canis lupus familiaris, light or radiation study. The gist of the method:
(§1)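 Before assay, caged compound in PBS(+) (1 mM CaCl2, 1 mM MgCl2, pH 7.4) was held in 1 mm quartz cuvettes in a dark box and irradiated with a 365 nm UV hand lamp at room temperature. Relative specific uptake came from three experiments, and IC50 was derived.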

The nature of series [2]: Half-life was determined. Type of series: ADME. The settings on record: human.
The nature of series [3]: Glutamate uptake inhibition assay on glutamate transporters (excitatory amino acid transporters EAAT2) stably expressed on MDCK cells after 10 min U.V irradiation. It counts as cell-based. The settings on record: Canis lupus familiaris, light or radiation study. Put shortly:
as §1

Series [4] in a line: Glutamate uptake inhibition assay on glutamate transporters (excitatory amino acid transporters EAAT2) stably expressed on MDCK cells after 1 min U.V irradiation. It counts as cell-based. The note with it: Canis lupus familiaris, light or radiation study. Put shortly: as §1
Series [5] is described as follows: Glutamate uptake inhibition assay on glutamate transporters (excitatory amino acid transporters EAAT2) stably expressed on MDCK cells after 5 min U.V irradiation. It counts as cell-based. The settings on record: Canis lupus familiaris, light or radiation study. The gist of the method:
as §1

A short description of series [6]: Glutamate uptake inhibition assay on glutamate transporters (excitatory amino acid transporters EAAT2) stably expressed on MDCK cells before U.V radiation. Type of series: cell-based. The settings on record: Canis lupus familiaris.
The nature of series [7]: Glutamate uptake inhibition assay on EAAT2 stably expressed on MDCK cells. It counts as cell-based, Canis lupus familiaris.

For `N[C@H](C(=O)OCc1cc(=O)oc2cc(OCC(=O)O)ccc12)[C@H](OCc1ccccc1)C(=O)O`, the IC50 in series [1] worked out at 5.6 µM; in series [3] it was 7 µM; in series [4], 24 µM; in series [5] it was 8.6 µM; in series [6] it was 124 µM. In series [2], this compound showed a half-life of 3.7 min.

On to `COc1ccc2c(COC(=O)[C@@H](N)[C@H](OCc3ccccc3)C(=O)O)cc(=O)oc2c1`, for which, in series [2], the half-life stood at 3.9 min. The IC50 in series [7] (Canis lupus familiaris, MDCK) is 124 µM.

For `N[C@H](C(=O)O)[C@H](OCc1ccccc1)C(=O)O`, the IC50 in series [6] was determined as 1.3 µM.

Consider `COc1cc(C(C)OC(=O)[C@@H](N)[C@H](OCc2ccccc2)C(=O)O)c([N+](=O)[O-])cc1OC` (stereo in doubt; 3a), for which the T1/2 in series [2] worked out at 57.2 min. Besides, half-maximal inhibition in series [7] (mdck) (IC50) required 103 µM.

In series [2], `COc1cc(C(C)OC(=O)[C@@H](N)[C@H](OCc2ccccc2)C(=O)O)c([N+](=O)[O-])cc1OC` (stereo in doubt; 3b) returned a half-life of 45.2 min. It took 111 µM to reach half-maximal inhibition in series [7] (Canis lupus familiaris, MDCK) (IC50).

As a reminder, the IC50 is the concentration that gives 50% inhibition. Read a high IC50 as weaker potency in that assay. In general, half-life refers to the time in which the quantity being followed falls by half. Higher therefore signals slow decline.
